From ChEMBL document CHEMBL1128676, “Phosphonates and phosphinates: novel leaving groups for benzisothiazolone inhibitors of human leukocyte elastase” (J Med Chem, 1995) come the findings set out here.

Data set [1] addresses T1, Neutrophil elastase (Homo sapiens, UniProt P08246).
T1 sequence (P08246 whole entry): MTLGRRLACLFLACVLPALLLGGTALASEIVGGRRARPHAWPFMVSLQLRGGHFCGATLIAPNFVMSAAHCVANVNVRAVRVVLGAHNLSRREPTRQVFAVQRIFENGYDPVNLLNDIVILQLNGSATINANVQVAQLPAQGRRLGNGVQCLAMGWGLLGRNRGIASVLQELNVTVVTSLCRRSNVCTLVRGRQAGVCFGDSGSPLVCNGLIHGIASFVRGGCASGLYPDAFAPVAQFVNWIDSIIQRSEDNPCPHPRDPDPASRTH
As to the kind of experiment: In vitro inhibitory activity against Human leukocyte elastase. In a few lines:
(§1)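 Human leukocyte elastase inhibition measured in vitro at pH 7.8. Kinetic constants reported as k_inact (M⁻¹ s⁻¹), k_react (s⁻¹) and K_i* (nM).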

Data set [2] addresses T2, Neutrophil elastase (Homo sapiens) (UniProt P08246).
T2 sequence (whole entry): T1 sequence (P08246 whole entry)
As to the kind of experiment: Inhibitory activity against Human leukocyte elastase was determined in vitro and expressed as kinetic constant for inhibition (reactivity). In a few lines:
as §1

Data set [3] addresses T2, Neutrophil elastase (Homo sapiens). Description: Inhibitory activity against Human leukocyte elastase as kinetic constant for inhibition (inactivation). In a few lines: as §1
For data set [4], the system named is Cricetinae gen. sp. Description: In vivo inhibitory activity of 10 mg/kg compound administered subcutaneously against Human leukocyte elastase induced hemorrhage in hamster. Format: functional, Cricetulus griseus. The following applies: sc, route subcutaneous. In a few lines:
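Hamsters dosed subcutaneously at 10 mg/kg, 1 min before intratracheal instillation of human leukocyte elastase (25 μg), to induce pulmonary hemorrhage. Readout is % inhibition of in vivo HLE activity, mean ± error.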

Data set [5] has as its target T1, Neutrophil elastase. As to the kind of experiment: Inhibitory activity against Human leukocyte elastase was determined. The procedure, abridged: as §1
Data set [6] addresses T2, Neutrophil elastase (Homo sapiens).
Data set [7] in a line: Acid dissociation constant was determined. The class given is ADME.
Data set [8] deals with Cricetinae gen. sp. As to the kind of experiment: In vivo inhibitory activity of 10 mg/kg compound administered intravenously against Human leukocyte elastase induced hemorrhage in hamster. The class given is functional, Cricetulus griseus. Particulars: route intravenous. In a few lines: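 Hamster elastase-induced pulmonary hemorrhage model: 10 mg/kg given intravenously 1 min before intratracheal human leukocyte elastase (25 μg). Result expressed as % inhibition of HLE activity, mean ± error.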

The Ki is a dissociation constant, usually derived from enzyme kinetics or from competition with a known ligand. Broadly, the inhibition in vivo is the drop in the measured response relative to a control, in per cent. Read a low inhibition in vivo as little suppression. `CCOP(=O)(OCC)OCN1C(=O)c2c(C(C)CC)cccc2S1(=O)=O` (stereo not drawn): affinity in data set [1] was put at a Ki of 0.07 nM. The Kreact in data set [2] is 5.6e-05 s⁻¹. For the same compound, the K inact in data set [3] was found to be 800000 M⁻¹ s⁻¹. In data set [4], this compound returned an inhibition in vivo at 10 mg/kg of 83%.
As a reminder, the pKa is the pH at which an ionisable group is half protonated. With `CCOP(=O)(OCC)OCN1C(=O)c2ccccc2S1(=O)=O`, the Ki in data set [1] and in data set [5] was 60 nM in each case. For the same compound, the Kreact in data set [2] worked out at 6.6e-05 s⁻¹. Moreover, the K inact in data set [3] and in data set [6] was 1100 M⁻¹ s⁻¹ in each case. In data set [4], this compound gave an inhibition in vivo at 10 mg/kg of 56%. Moreover, the pKa in data set [7] is 2.5.
In turn, `O=C1c2ccccc2S(=O)(=O)N1COP(=O)(Oc1ccccc1)Oc1ccccc1` gave a K inact in data set [3] of 11000 M⁻¹ s⁻¹. The compound further yielded a Ki in data set [5] of 6.5 nM. Moreover, in data set [7], the pKa turned out to be 1.91.
The compound `O=C1c2ccccc2S(=O)(=O)N1COP(=O)(OCc1ccccc1)OCc1ccccc1` came in with a K inact in data set [3] of 4100 M⁻¹ s⁻¹. In data set [5], this compound yielded a Ki of 20.5 nM. The compound further yielded a pKa in data set [7] of 2.26.
`CCOP(=O)(OCC)OCN1C(=O)c2c(C(C)C)cc(O)cc2S1(=O)=O` had a Ki in data set [1] of 4.5 nM. In addition, the Kreact in data set [2] was determined as 1.4e-05 s⁻¹. Further, the K inact in data set [3] stood at 3300 M⁻¹ s⁻¹.
Turning to `CCCCOP(=O)(OCCCC)OCN1C(=O)c2ccccc2S1(=O)=O`, in data set [3], the K inact came to 4800 M⁻¹ s⁻¹. In data set [5], this compound gave a Ki of 17 nM. In addition, the pKa in data set [7] amounted to 2.59.
The corresponding values for `COP(=O)(OC)OCN1C(=O)c2ccccc2S1(=O)=O` are 800 M⁻¹ s⁻¹, 100 nM and 2.56.
With `O=C1c2ccccc2S(=O)(=O)N1COP(=O)(c1ccccc1)c1ccccc1`, the K inact in data set [3] came out at 1900 M⁻¹ s⁻¹. For the same compound, the Ki in data set [5] came out at 30 nM. In data set [7], this compound yielded a pKa of 3.34.
As to `CCCCP(=O)(CCCC)OCN1C(=O)c2ccccc2S1(=O)=O`, in data set [3], the K inact came to 2300 M⁻¹ s⁻¹. The Ki in data set [5] was found to be 24 nM.
In data set [1], `CCOP(=O)(OCC)OCN1C(=O)c2c(C(C)C)cccc2S1(=O)=O` registered a Ki of 0.1 nM. In data set [2], the Kreact amounted to 5.3e-05 s⁻¹. The compound further registered a K inact in data set [3] of 530000 M⁻¹ s⁻¹. Also, the inhibition in vivo at 10 mg/kg in data set [8] is 84%.
As for `CCOP(=O)(OCC)OCN1C(=O)c2c(C(C)C)cc(OC)cc2S1(=O)=O`, the Kreact in data set [2] came out at 1.2e-05 s⁻¹. For the same compound, the K inact in data set [3] was determined as 343000 M⁻¹ s⁻¹. Moreover, the inhibition in vivo at 10 mg/kg in data set [8] worked out at 92%.
